The CC50 is the concentration giving 50% cytotoxicity. As usually defined, the pIC50 is −log10 of the IC50, conventionally taken in molar units.

We go through nine molecules from ChEMBL document CHEMBL1156918, “5-Modified-2'-dU and 2'-dC as mutagenic anti HIV-1 proliferation agents: synthesis and activity” (J Med Chem, 2010).

pIC50: −log10 of the molar value. Active and inactive are the calls of the source. The rule behind the calls is not given here. Bounds are passed on as bounds.

Data set [1] in a line: Cytotoxicity against human MT4 cells by MTT assay. Format: cell-based. A digest of the protocol: (§1)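 Uninfected cells grown at 37 °C, 5% CO2, in RPMI 1640 with 10% FCS, penicillin, streptomycin and glutamine, were incubated with a range of compound concentrations (up to 200 μM), run alongside the 5-day antiviral assay. Viability was read as MTT reduction to formazan by OD at 540 nm. CC50 was taken from a median effect plot of the dose-effect data.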
On the technique in general: Tetrazolium assays rely on reduction of a dye to a coloured formazan, in cell work by metabolically active cells.

The nature of data set [2]: Cytotoxicity against human CEM-SS cells by MTT assay. Format: cell-based. A digest of the protocol:
as §1

Data set [3] relates to Human immunodeficiency virus 1. The data set is described as follows: Antiviral activity against HIV1 3B in human MT4 cells assessed as RT activity after 5 days by single passage assay. The conditions noted are these: Human immunodeficiency virus 1, 3B, MT4, 120 h. It counts as functional, organism-based. The procedure, abridged:
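MT-4 cells kept in RPMI 1640 with 10% FCS, penicillin, streptomycin and glutamine at 37 °C, 5% CO2. Infected with HIV-1 IIIB at 5 TCID50, 30 min adsorption, washed, resuspended at 10^5 cells/mL with serial compound dilutions. After 5 days, RT activity in the medium was measured. IC50 came from a median-effect plot. AZT was the positive control. Run twice.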

The test system of data set [4] is Human immunodeficiency virus 1. The data set is described as follows: Antiviral activity against HIV1 LAI in human CEM-SS cells assessed as RT activity after 5 days by single passage assay. Format: functional, organism-based. The conditions noted are these: Human immunodeficiency virus 1, LAI, 120 h. The procedure, abridged: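 CEM-SS cells kept in RPMI 1640 with 10% FCS, penicillin, streptomycin and glutamine at 37 °C, 5% CO2. Infected with HIV-1 LAI at 20 TCID50, 30 min adsorption, washed, resuspended at 10^5 cells/mL with serial compound dilutions. After 5 days, RT activity in the medium was measured. IC50 came from a median-effect plot. AZT was the positive control. Run twice.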

Data set [5] has as its system Human immunodeficiency virus 1. In words: Antiviral activity against HIV1 LAI in human CEM-SS cells assessed as RT activity after 4 serial passages with uninfected cells by serial passage experiment. Format: functional, organism-based. The procedure, abridged:
(§2)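 HIV-1 LAI at multiplicity 0.01 added to 2.5×10^5 CEM-SS cells in RPMI, 4 h at 37 °C. Cells washed twice in PBS, resuspended in 1 mL medium with or without analogue at 200 μM (100 μM where cytotoxicity required). Every 4 days an equal supernatant volume went to fresh CEM-SS cells, for eight cycles. RT activity in supernatants read at each passage.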

The test system of data set [6] is Human immunodeficiency virus 1. In words: Antiviral activity against HIV1 LAI in human CEM-SS cells assessed as RT activity after 4 to 8 serial passages with uninfected cells by serial passage experiment. Format: functional, organism-based. A digest of the protocol:
as §2

For data set [7], the system named is Human immunodeficiency virus 1. The data set is described as follows: Antiviral activity against HIV1 LAI in human CEM-SS cells assessed as RT activity after 8 serial passages with uninfected cells by serial passage experiment. It counts as functional, organism-based. The procedure, abridged:
as §2

The subject of data set [8] is Human immunodeficiency virus 1. In words: Induction of mutation in HIV1 LAI in human CEM-SS cells after 7 passages with uninfected cells. It counts as functional, organism-based.

In the case of `NC(=O)Cn1c(=O)ccn([C@H]2C[C@H](O)[C@@H](CO)O2)c1=O`, the CC50 in data set [1] and in data set [2] was over 200 µM in each case. Further, the pIC50 in data set [3] and in data set [4] was under 3.70 throughout.
As to `Nc1nc(=O)n([C@H]2C[C@H](O)[C@@H](CO)O2)cc1CO`, the 50% cytotoxic concentration (CC50) in data set [1] and in data set [2] was over 200 µM throughout. Further, the result in data set [5] was inactive. In addition, the outcome in data set [6] was Active. Besides, the figures for the pIC50 in data set [3] and in data set [4] were under 3.70 and 4.62, respectively.
Turning to `O=c1[nH]c(=O)n([C@H]2C[C@H](O)[C@@H](CO)O2)cc1CO`, the half-maximal cytotoxic concentration (CC50) in data set [1] was 130 µM; in data set [2] it was 120 µM. Further, in data set [5], the outcome was inactive. Also, the result in data set [6] and in data set [7] was Active. Also, the results for the negative logarithm of the IC50 (pIC50) in data set [3] and in data set [4] were under 3.89 and 4.52, respectively.
As to `NC(=O)Cc1cn([C@H]2C[C@H](O)[C@@H](CO)O2)c(=O)[nH]c1=O`, the CC50 in data set [1] and in data set [2] was over 200 µM throughout. Moreover, the outcome in data set [5] and in data set [8] was inactive. Further, the outcome in data set [6] and in data set [7] was Active. Further, the negative-log IC50 (pIC50) in data set [3] and in data set [4] was under 3.70 in each case.
Take `NC(=O)c1cn([C@H]2C[C@H](O)[C@@H](CO)O2)c(=O)nc1N`: the half-maximal cytotoxic concentration (CC50) in data set [1] and in data set [2] was over 200 µM each time. Also, the pIC50 in data set [3] and in data set [4] was under 3.70 throughout.
As for `O=c1[nH]c(=O)n([C@H]2C[C@H](O)[C@@H](CO)O2)cc1O`, the cytotoxic concentration (CC50) in data set [1] and in data set [2] was over 200 µM throughout. The pIC50 in data set [3] and in data set [4] was under 3.70 in each case.
In the case of `NC(=O)c1cn([C@H]2C[C@H](O)[C@@H](CO)O2)c(=O)[nH]c1=O`, the 50% cytotoxic concentration (CC50) in data set [1] and in data set [2] was over 200 µM throughout. Besides, the result in data set [5] and in data set [8] was inactive. For the same molecule, in data set [6], the outcome was Active. Further, the pIC50 in data set [3] and in data set [4] was under 3.70 throughout.
In the case of `Cc1cn([C@H]2C[C@H](N=[N+]=[N-])[C@@H](CO)O2)c(=O)[nH]c1=O` [ZIDOVUDINE], the CC50 in data set [1] and in data set [2] was over 1 µM throughout. The negative logarithm of the IC50 (pIC50) in data set [3] is 7.74.
Turning to `NC(=O)Cc1cn([C@H]2C[C@H](O)[C@@H](CO)O2)c(=O)nc1N`, the CC50 in data set [1] and in data set [2] was over 200 µM throughout. The negative-log IC50 (pIC50) in data set [3] and in data set [4] was under 3.70 throughout.
